For assay [1], the system named is Citrobacter freundii. As to the kind of experiment: The compound was tested in vitro for minimum inhibitory concentration against Citrobacter Freundii BS-16. Type of assay: functional. In a few lines:
(§1)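 Agar dilution on Mueller-Hinton agar using 2-fold serial dilutions, giving final 128 to 0.0156 μg/mL (extended to 0.000977 μg/mL where needed). Inoculum was overnight broth culture diluted 100-fold, about 3×10^4 CFU/spot, applied by replicator. MIC read after overnight incubation at 36 °C.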

For assay [2], the system named is Escherichia coli. Description: The compound was tested in vitro for minimum inhibitory concentration against Escherichia coli ATCC 25922. Format: functional. The method in brief: as §1
For assay [3], the system named is Escherichia coli. Description: Minimum inhibitory concentration required to inhibit the activity of Escherichia coli ATCC 25922. Format: functional. The method in brief: as §1
In assay [4] the test system is Escherichia coli. Description: Minimum inhibitory concentration required to inhibit the activity of Escherichia coli UB1005. Format: functional. The method in brief:
as §1

Assay [5] deals with Escherichia coli. As to the kind of experiment: The compound was tested in vitro for minimum inhibitory concentration against Escherichia coli 257. Format: functional. The method in brief:
as §1

Assay [6] concerns Enterococcus faecalis. Description: The compound was tested in vitro for minimum inhibitory concentration against Enterococcus faecalis ATCC 29212. Format: functional. The method in brief: as §1
In assay [7] the test system is Escherichia coli. Description: The compound was tested in vitro for minimum inhibitory concentration against Escherichia coli TEM-1. Format: functional. In a few lines: as §1
For assay [8], the system named is Enterobacter cloacae. Description: The compound was tested in vitro for minimum inhibitory concentration against Enterobacter cloacae P99. Format: functional.
The test system of assay [9] is Escherichia coli. As to the kind of experiment: Inhibitory activity on replicative DNA biosynthesis in Escherichia coli H560 (permeabilised cells). Type of assay: functional, organism-based. In a few lines: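 E. coli H560 cells permeabilized with toluene. ATP-dependent incorporation of [3H]thymidine into trichloroacetic acid-insoluble material was measured. IC50 taken as the concentration giving 50% inhibition.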

For assay [10], the system named is Micrococcus luteus. As to the kind of experiment: The compound was tested in vitro for minimum inhibitory concentration against Micrococcus luteus ATCC 9341. Format: functional. The method in brief:
as §1

The subject of assay [11] is Proteus mirabilis. Description: The compound was tested in vitro for minimum inhibitory concentration against Proteus mirabilis 90. Format: functional. In a few lines:
(§2)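 Proteus MICs by agar dilution on Mueller-Hinton medium containing 3% agar. Serial 2-fold dilutions gave final 128 to 0.0156 μg/mL (further to 0.000977 μg/mL). Inoculum was overnight broth diluted 100-fold, about 3×10^4 CFU/spot. Plates read after overnight incubation at 36 °C.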

Assay [12] relates to Pseudomonas aeruginosa. As to the kind of experiment: The compound was tested in vitro for minimum inhibitory concentration against Pseudomonas aeruginosa 18S/H. Type of assay: functional. The method in brief:
as §1

Assay [13] has as its system Pseudomonas aeruginosa. Description: The compound was tested in vitro for minimum inhibitory concentration against Pseudomonas aeruginosa 8780. Type of assay: functional. The method in brief: as §1
The subject of assay [14] is Proteus vulgaris. Description: The compound was tested in vitro for minimum inhibitory concentration against Proteus vulgaris 1028 BC. Format: functional. The method in brief:
as §2

The subject of assay [15] is Staphylococcus aureus. As to the kind of experiment: The compound was tested in vitro for minimum inhibitory concentration against Staphylococcus aureus 67-0. Type of assay: functional. The method in brief: as §1
Assay [16] relates to Staphylococcus aureus. Description: The compound was tested in vitro for minimum inhibitory concentration against Staphylococcus aureus 753. Type of assay: functional. The method in brief: as §1
The subject of assay [17] is Streptococcus pyogenes. Description: The compound was tested in vitro for minimum inhibitory concentration against Streptococcus pyogenes. Format: functional. In a few lines: (§3)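 Streptococci tested by agar dilution on brain heart infusion agar with 20 units/mL bovine liver catalase. Final drug range 128 to 0.0156 μg/mL by 2-fold steps, extended to 0.000977 μg/mL when required. Inoculum about 3×10^4 CFU/spot from overnight broth diluted 100-fold. MIC after overnight incubation at 36 °C.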

Assay [18] relates to Serratia marcescens. As to the kind of experiment: The compound was tested in vitro for minimum inhibitory concentration against Serratia marcescens 1071. Type of assay: functional. In a few lines:
as §1

Assay [19] has as its system Streptococcus pneumoniae. As to the kind of experiment: The compound was tested in vitro for minimum inhibitory concentration against Streptococcus pneumoniae 6301. Format: functional. The method in brief:
as §3

The subject of assay [20] is Staphylococcus aureus. Description: The compound was tested in vitro for minimum inhibitory concentration against Staphylococcus aureus smith. Type of assay: functional. The method in brief:
as §1

Assay [21] relates to Klebsiella pneumoniae. As to the kind of experiment: The compound was tested in vitro for minimum inhibitory concentration against Klebsiella pneumoniae A. Type of assay: functional. In a few lines:
as §1

Assay [22] concerns Escherichia coli. Description: Minimum inhibitory concentration for inhibition of [14C]- Pen G binding to Escherichia coli UB1005. Format: functional. In a few lines:
(§4)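 Membranes from sonicated E. coli UB1005 were solubilized. Binding to penicillin-binding proteins was measured as inhibition of [14C]penicillin G binding.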

Assay [23] relates to Escherichia coli. As to the kind of experiment: The compound was evaluated for the inhibition of [14C]- Pen G binding to Escherichia coli UB1005 penicillin-binding protein 1a 90 kDa. The method in brief:
as §4

The subject of assay [24] is Escherichia coli. Description: The compound was evaluated for the inhibition of [14C]- Pen G binding to Escherichia coli UB1005 penicillin-binding protein 1b 90 kDa. In a few lines: as §4
Assay [25] has as its system Escherichia coli. As to the kind of experiment: The compound was evaluated for the inhibition of [14C]- Pen G binding to Escherichia coli UB1005 penicillin-binding protein 2 66 kDa. The method in brief:
as §4

Assay [26] relates to Escherichia coli. As to the kind of experiment: The compound was evaluated for the inhibition of [14C]- Pen G binding to Escherichia coli UB1005 penicillin-binding protein 3 60 kDa. The method in brief:
as §4

Molecules are shown by their SMILES. Converted amounts (≈) assume the structure as drawn.

What is called MIC is the smallest concentration in the dilution series that meets the test's criterion for growth inhibition. Read a low MIC as inhibition by little substance. Broadly, the IC50 is the point on the concentration scale where inhibition reaches its midpoint. `O=C(O)C1=C(COC(=O)N2CCN(c3cc4c(cc3F)c(=O)c(C(=O)O)cn4C3CC3)CC2)CS[C@@H]2[C@H](NC(=O)C(O)c3ccccc3)C(=O)N12` (stereo partly specified): the MIC in [1] came to 0.031 µg/mL (≈ 0.043 µM); in [2], 0.031 µg/mL (≈ 0.043 µM); in assay [3], 0.03 µg/mL (≈ 0.0416 µM); in assay [4], 1 µg/mL (≈ 1.39 µM); in [5] it was 0.031 µg/mL (≈ 0.043 µM); in assay [6], 4 µg/mL (≈ 5.54 µM). Moreover, the MIC in assay [7] was 0.031 µg/mL (≈ 0.043 µM); in [8], below 0.016 µg/mL; in [10], 0.031 µg/mL (≈ 0.043 µM); in [11] it was 0.25 µg/mL (≈ 0.346 µM); in assay [12] it was 0.5 µg/mL (≈ 0.693 µM); in assay [13], 1 µg/mL (≈ 1.39 µM). The MIC in [14] is 0.063 µg/mL (≈ 0.0873 µM); in assay [15], 2 µg/mL (≈ 2.77 µM); in assay [16] it was 0.5 µg/mL (≈ 0.693 µM); in [17], below 0.016 µg/mL; in [18], 0.125 µg/mL (≈ 0.173 µM); in assay [19], 0.031 µg/mL (≈ 0.043 µM). For the same compound, the MIC in assay [20] was found to be 0.25 µg/mL (≈ 0.346 µM); in [21], 0.063 µg/mL (≈ 0.0873 µM). Also, the IC50 in assay [9] was found to be 4 µg/mL (≈ 5.54 µM).

Turning to `O=CN[C@@H]1C(=O)N2C(C(=O)O)=C(COC(=O)N3CCN(c4cc5c(cc4F)c(=O)c(C(=O)O)cn5C4CC4)CC3)CS[C@H]12`, the MIC in assay [2] came to 0.063 µg/mL (≈ 0.102 µM); in assay [3], 0.06 µg/mL (≈ 0.0975 µM); in assay [4], 2 µg/mL (≈ 3.25 µM); in assay [22], 2 µg/mL (≈ 3.25 µM); in [5], 0.063 µg/mL (≈ 0.102 µM); in assay [6] it was 4 µg/mL (≈ 6.5 µM). Also, the MIC in assay [7] was 0.063 µg/mL (≈ 0.102 µM); in assay [8], 0.031 µg/mL (≈ 0.0504 µM); in assay [10], 0.5 µg/mL (≈ 0.812 µM); in [11], 1 µg/mL (≈ 1.62 µM); in [12], 1 µg/mL (≈ 1.62 µM); in assay [13] it was 2 µg/mL (≈ 3.25 µM). In addition, the MIC in [14] amounted to 0.063 µg/mL (≈ 0.102 µM); in assay [15], 4 µg/mL (≈ 6.5 µM); in [16], 1 µg/mL (≈ 1.62 µM); in assay [17] it was 0.125 µg/mL (≈ 0.203 µM); in assay [18] it was 0.125 µg/mL (≈ 0.203 µM); in assay [19], 0.063 µg/mL (≈ 0.102 µM). Further, the results for the MIC in assay [20] and in assay [21] were 0.5 µg/mL (≈ 0.812 µM) and 0.25 µg/mL (≈ 0.406 µM), respectively. The IC50 in assay [9] was determined as 0.5 µg/mL (≈ 0.812 µM). Besides, the Inhibitory concentration in assay [23] is above 100 µg/mL; in [24], above 100 µg/mL; in assay [25] it was above 100 µg/mL; in [26], 100 µg/mL.

With `NC(=O)CO/N=C(\C(=O)N[C@@H]1C(=O)N2C(C(=O)O)=C(COC(=O)N3CCN(c4cc5c(cc4F)c(=O)c(C(=O)O)cn5C4CC4)CC3)CS[C@H]12)c1csc(N)n1`, the MIC in assay [2] amounted to 0.063 µg/mL (≈ 0.0774 µM); in assay [3] it was 0.06 µg/mL (≈ 0.0737 µM); in assay [4] it was 1 µg/mL (≈ 1.23 µM); in assay [22] it was 1 µg/mL (≈ 1.23 µM); in assay [5], 0.063 µg/mL (≈ 0.0774 µM); in assay [6] it was 0.5 µg/mL (≈ 0.614 µM). For the same compound, the MIC came to 0.063 µg/mL (≈ 0.0774 µM) in [7]; 0.063 µg/mL (≈ 0.0774 µM) in assay [8]; 0.063 µg/mL (≈ 0.0774 µM) in assay [10]; 0.5 µg/mL (≈ 0.614 µM) in [11]; 1 µg/mL (≈ 1.23 µM) in assay [12]; 2 µg/mL (≈ 2.46 µM) in [13]. The MIC in [14] was found to be 0.063 µg/mL (≈ 0.0774 µM); in [15] it was 4 µg/mL (≈ 4.92 µM); in [16], 2 µg/mL (≈ 2.46 µM); in [17], 0.031 µg/mL (≈ 0.0381 µM); in [18], 0.125 µg/mL (≈ 0.154 µM); in assay [19], 0.031 µg/mL (≈ 0.0381 µM). For the same compound, the MIC stood at 1 µg/mL (≈ 1.23 µM) in assay [20] and 0.125 µg/mL (≈ 0.154 µM) in assay [21]. Further, in assay [9], it took 1.2 µg/mL (≈ 1.47 µM) to reach half-maximal inhibition (IC50). In addition, the Inhibitory concentration is 2 µg/mL in assay [23], 10 µg/mL in assay [24], 100 µg/mL in assay [25] and below 0.1 µg/mL in [26].

The values are drawn from ChEMBL document CHEMBL1125212, “Dual-action cephalosporins: cephalosporin 3'-quinolone carbamates” (J Med Chem, 1991).
